Rows were chosen to be rich in hits. Some 2.1% of all compounds tested hit in one or more screens of this group.
eIF4H inh – human eIF4H binding inhibitors, primary screen, translation initiation inhibitor project, biochemical, uHTS, fluorescence polarization. Eukaryotic translation initiation factor 4H (Homo sapiens), Q15056. eIF4H fluorescence polarization binding assay. hit rate 0.94% among 290,000. inhibition, % at 35 µM;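 also: calls also rest on retests at 20 µM and on dose response follow-up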
PABP polyA inh – PABP poly(A) RNA binding inhibitors, primary screen, biochemical, fluorescence polarization, uHTS; Polyadenylate-binding protein 1 (Homo sapiens), P11940; inhibition, % at 35 µM; hit rate 1% among 290,000; AID 2014, 2009;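 also: calls also rest on retests at 20 µM and on dose response follow-up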
Target sequence (P11940 whole entry, looked up): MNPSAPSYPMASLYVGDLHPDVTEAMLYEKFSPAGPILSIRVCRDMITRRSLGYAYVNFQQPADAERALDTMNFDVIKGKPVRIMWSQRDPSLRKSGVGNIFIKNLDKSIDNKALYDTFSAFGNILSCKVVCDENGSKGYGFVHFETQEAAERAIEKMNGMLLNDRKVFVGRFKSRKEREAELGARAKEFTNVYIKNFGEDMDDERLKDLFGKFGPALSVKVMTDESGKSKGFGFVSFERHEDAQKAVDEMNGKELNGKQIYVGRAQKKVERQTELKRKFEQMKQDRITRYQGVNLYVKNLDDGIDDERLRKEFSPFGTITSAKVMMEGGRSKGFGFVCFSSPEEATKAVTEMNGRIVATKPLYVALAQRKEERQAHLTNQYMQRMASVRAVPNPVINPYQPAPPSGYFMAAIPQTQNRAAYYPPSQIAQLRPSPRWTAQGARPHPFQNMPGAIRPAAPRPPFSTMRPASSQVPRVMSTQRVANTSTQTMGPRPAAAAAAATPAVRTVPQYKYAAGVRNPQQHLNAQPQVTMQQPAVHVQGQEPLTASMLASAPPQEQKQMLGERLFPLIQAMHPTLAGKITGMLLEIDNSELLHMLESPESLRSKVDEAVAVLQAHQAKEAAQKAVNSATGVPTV
ZTA counter – ZTA (EBV) inhibition in EBNA-1 counter-screen. inhibition, % at 11 µM. P03206. hit rate 0.15% among 320,000. ZTA-DNA binding, fluorescence polarization. AID 2234; in the data active = inhibition above about 33%
MLLE-PAM2 inh – inhibitors of PABP1 MLLE–PAM2 peptide binding, primary screen, biochemical, fluorescence polarization, FITC-PAM2, GST-MLLE; inhibition, % at 20 µM; AID 588489, 2011; hit rate 0.36% among 360,000; Polyadenylate-binding protein 1 (Homo sapiens), P11940; in the data active = inhibition above about 35%, passing the limit was not always enough
HCV NS3 hel inh – inhibitors of HCV NS3 helicase, primary screen, biochemical, Cy5 molecular beacon fluorescence; Hepatitis C virus NS3 helicase; NS3 helicase DNA unwinding; inhibition, % at 10.9 µM; hit rate 0.56% among 290,000;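 active = inhibition above the mean of all tested compounds plus 3 SD, set per campaign, cut at about 35% in these data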
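Control set: DMSO versus 110 µM thioflavine S; Material: NS3 helicase fragment of HCV; Measured by: Cy5 fluorescence at 0 and 60 min, beacon hairpin quenching; Read-out basis: percent inhibition from t60/t0 fluorescence ratio; Times: reaction time 60 min, 25 °C; Repeats: single replicate; Compound dosing: single dose, 10.9 µM nominal final, DMSO 0.8% final.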
EBNA-1 inh – EBNA-1 DNA-binding inhibitors, primary screen, biochemical, fluorescence polarization; hit rate 0.34% among 300,000; inhibition, % at 14.8 µM; in the data active = inhibition above about 28%
A number is an active result; i = inactive; ? = inconclusive; nt = no result given. Unless noted, no rule for the calls is given here.

SMILES | eIF4H inh | PABP polyA inh | ZTA counter | MLLE-PAM2 inh | HCV NS3 hel inh | EBNA-1 inh
CCCn1c(SCC(=O)NC(=O)NCc2ccco2)n[nH]c1=O | 74 | 36 | nt | nt | i | nt
CC1(C)S/C(=N/N=C/c2ccco2)NC1=O | ? | 121 | i | i | i | i
Cc1oc(-c2cc(F)cc(F)c2)nc1CN1CCSCC1 | i | i | i | i | i | i
CCC(C)c1c(O)nc(SCC(=O)N2CCCCC2)[nH]c1=O (stereo not given) | i | i | i | i | i | i
O=C(CSc1nnc(-c2cccnc2)o1)Nc1ccccc1F | nt | nt | i | 44 | nt | i
C=CCn1c(SCC(=O)c2ccc(CNC(C)=O)o2)nc2scc(C3CC3)c2c1=O | 77 | i | i | i | i | i
COc1cc(CN2C(=O)C(Cc3ccccc3)ON=C2c2ncccc2C)cc(OC)c1 (stereo not given) | nt | nt | nt | i | nt | nt
Cc1cccc(C)c1-n1cccc1/C=C1/C(=N)N2C(=NC1=O)SN=C2S(C)(=O)=O | i | i | i | i | i | i
O=C(COC(=O)c1cncc(Br)c1)NCc1ccccc1Cl | i | 63 | i | i | i | i
Cc1cccc(Nc2ncnc3ccccc23)c1 | i | i | i | i | i | i
O=c1cc(N2CCc3ccccc3C2)[nH]c(=O)n1-c1ccc(Br)cc1 | i | i | i | i | i | i
C[N+]1(CC(=O)OCCCc2ccccc2)CCCC1 | i | i | i | i | i | i
CCOC(=O)c1ccccc1N1C(=O)CSC1=S | i | i | i | 41 | i | i
O=C1c2cccc(OCC(=O)N3CCCc4ccccc43)c2CCN1Cc1cccnc1 | i | i | i | i | i | i
O=C(CCc1ccccc1)NC(=S)Nc1ccc(S(=O)(=O)N2CCOCC2)cc1 | i | i | i | 44 | i | i
CC(C)(C)c1ccc(S(=O)(=O)Nc2ccc3c(c2)COC3=O)cc1 | i | i | i | i | i | i
O=c1[nH]c2ccccc2nc1C(F)(F)C(F)F | i | i | i | i | i | i
O=C(CCc1ccccc1)OCC(=O)c1ccc(Br)cc1 | i | i | i | i | i | i
Oc1ccc(CN2CCCCC2)c2cccnc12 | 85 | i | i | i | i | i
O=C(O)c1cc(O)ccc1N=Nc1ccccc1 | i | i | i | i | i | i
CN1C(=O)CCC2(c3ccccc3)CC=C(O)C=C12 (stereo not given) | nt | nt | nt | i | nt | nt
CCN(C(=O)COC(=O)CCc1ccccc1)c1ccccc1 | i | i | i | i | i | i
COc1ccc(NC(=O)c2ccc(-c3ccc([N+](=O)[O-])cc3)o2)cc1OC | i | i | i | i | i | i
CCOc1c(Br)cc(CNC2CCCCCCC2)cc1OC | i | i | i | i | i | i
Cc1cccn2c(=O)c3cc(C(=O)N(C)C)n(C)c3nc12 | ? | ? | i | 53 | i | i
SMILES | eIF4H inh | PABP polyA inh | ZTA counter | MLLE-PAM2 inh | HCV NS3 hel inh | EBNA-1 inh
NC(=S)NN=C1c2cc(S(=O)(=O)N3CCOCC3)ccc2-c2ccc(S(=O)(=O)N3CCOCC3)cc21 | i | i | i | 39.6 | i | i
Cc1cc(NC(=O)CSC2=NCCS2)no1 | i | i | i | 44 | i | i
Brc1ccc(-c2nn3c(-c4ccco4)nnc3s2)o1 | 66 | 70 | i | i | i | i
Cc1cc(NC(=O)Nc2cc(C)nn2-c2ccccc2)n(-c2ccccc2)n1 | i | i | i | i | i | i
Cc1ccc(S(=O)(=O)N2CCN(C(=O)CC(C)n3cncn3)CC2)cc1 (stereo not given) | i | i | i | i | i | i
Cc1cc(C)n(-c2ccc(C(=O)OCn3nnc4ccccc4c3=O)cc2)n1 | i | i | i | i | i | i
O=C(N/N=C/c1ccc[nH]1)c1sc2ccccc2c1Cl | i | i | i | i | i | i
CCCCN(C(=S)NC(=O)c1ccccc1)c1c(N)n(Cc2ccccc2)c(=O)[nH]c1=O | i | i | i | 37 | i | i
Cc1ccnc(SC2CC(=O)N(c3ccc([N+](=O)[O-])cc3)C2=O)n1 (stereo not given) | i | i | i | 39 | i | i
